Test results published in ChEMBL document CHEMBL5649170, “Sustained microglial depletion with CSF1R inhibitor impairs parenchymal plaque development in an Alzheimer's disease model” (Nat Commun, 2019).
Activity calls are given as the source filed them. No cut-off for these calls is given here.

Columns and labels:
[1] = target: T1, Macrophage colony-stimulating factor 1 receptor (Mus musculus) (UniProt P09581); assay: In vivo inhibition of CSF1R in wildtype mouse assessed as microglial numbers by measuring number of Iba positive cells per FOV in somatosensory cortex at 75 ppm administered as rodent chow starting from 1.5 months and measured after 5 months by immunolabeling based confocal microscopic analysis (reference value: 218 to 349); assay type: functional; details: route po, time 3.5 months
T1 sequence (whole entry): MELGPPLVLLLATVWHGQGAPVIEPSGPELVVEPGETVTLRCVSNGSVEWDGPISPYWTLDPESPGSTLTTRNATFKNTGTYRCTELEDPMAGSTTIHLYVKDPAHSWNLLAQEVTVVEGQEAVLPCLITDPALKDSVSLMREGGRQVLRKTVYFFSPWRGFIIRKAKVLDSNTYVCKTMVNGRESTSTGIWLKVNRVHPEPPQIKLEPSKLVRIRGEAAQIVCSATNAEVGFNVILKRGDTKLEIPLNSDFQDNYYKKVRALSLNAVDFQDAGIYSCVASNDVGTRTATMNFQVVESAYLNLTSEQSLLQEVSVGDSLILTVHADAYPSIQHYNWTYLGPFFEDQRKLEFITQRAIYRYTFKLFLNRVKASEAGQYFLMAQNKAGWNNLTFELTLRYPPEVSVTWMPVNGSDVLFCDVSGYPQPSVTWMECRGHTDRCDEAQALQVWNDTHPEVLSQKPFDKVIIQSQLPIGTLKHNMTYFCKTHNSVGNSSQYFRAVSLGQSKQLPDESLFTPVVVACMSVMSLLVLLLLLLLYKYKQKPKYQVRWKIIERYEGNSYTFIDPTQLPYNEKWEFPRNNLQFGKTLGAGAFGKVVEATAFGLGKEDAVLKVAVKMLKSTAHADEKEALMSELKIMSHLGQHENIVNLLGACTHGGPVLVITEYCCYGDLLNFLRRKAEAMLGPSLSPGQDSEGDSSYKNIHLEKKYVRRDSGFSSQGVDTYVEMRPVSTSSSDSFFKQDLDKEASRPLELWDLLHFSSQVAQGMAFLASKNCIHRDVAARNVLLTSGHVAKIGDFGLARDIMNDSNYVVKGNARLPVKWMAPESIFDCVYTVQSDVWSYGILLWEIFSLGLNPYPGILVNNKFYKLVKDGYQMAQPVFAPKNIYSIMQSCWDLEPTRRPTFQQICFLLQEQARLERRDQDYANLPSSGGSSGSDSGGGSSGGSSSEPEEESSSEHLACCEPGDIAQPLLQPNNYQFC

[2] = target: Serine/threonine-protein kinase PAK 5 (Homo sapiens, UniProt Q9P286); assay: Inhibition of PAK7 (unknown origin)
Misshapen-like kinase 1 = Misshapen-like kinase 1 (Homo sapiens, UniProt Q8N4C8); assay: Inhibition of MINK1 (unknown origin)
[3] = Drug concentration in 5XFAD mouse brain at 1200 ppm administered as rodent chow for 10 to 24 weeks; assay type: ADME, tissue-based; details: in vivo, po, time 10-24 weeks, read-out: Ct
In short: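 WT or 5xFAD mice were started at 1.5 months of age on PLX5622 formulated at 1200 ppm in AIN-76A chow, with control chow as comparison. Feeding ran for 10 or 24 weeks. Terminal plasma and brain drug levels were then measured. Groups were sex-balanced and compared by two-tailed independent t-test.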

[4] = Prevention of Rtn4r gene downregulation in 5XFAD mouse hippocampus assessed as percent change in Reads Per kilo base per Million mapped reads at 1200 ppm administered as rodent chow starting from 1.5 months and measured after 7 months by RNA-Seq analysis (reference value: 53.880 to 87.869 %); assay type: functional; details: route po, time 5.5 months, 4015 h
Mus musculus [5] = assay: Antialzheimer activity in 5XFAD mouse assessed as amyloidbeta42 level in detergent soluble cortex fraction measured per microgram protein at 1200 ppm administered as rodent chow starting from 1.5 months and measured after 4 months by ELISA (reference value: 0 to 0.063 pg); assay type: functional; details: route po, time 2.5 months, 1825 h
In short: (§1)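 PLX5622 at 1200 ppm in chow given to 5xFAD mice from 1.5 months to 4 or 7 months of age; cortex and thalamus homogenized in TPER (detergent-soluble), pellets re-homogenized in 70% formic acid and spun 100,000 g, 1 h, 4 °C (insoluble); protein by Bradford/Lowry; Aβ species measured by Meso Scale electrochemiluminescence immunoassay, normalized to protein; n = 7–8 per group at 7 months.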

[6] = Effect on Siglech gene expression in 5XFAD mouse hippocampus at 1200 ppm administered as rodent chow starting from 1.5 months and measured after 7 months by RNA-Seq analysis (reference value: 5.386 to 6.928 RPKM); assay type: functional; details: route po, time 5.5 months, 4015 h
[7] = Oral bioavailability in female rat at 45 mg/kg administered as single via gavage; assay type: ADME, organism-based; details: in vivo
Mus musculus [8] = assay: Antialzheimer activity in 5XFAD mouse assessed as number of Thio-S positive plaques per FOV in thalamus at 1200 ppm administered as rodent chow starting from 1.5 months and measured after 4 months by Thio-S staining based confocal microscopic analysis (reference value: 139 to 224); assay type: functional; details: route po, time 2.5 months, 1825 h
[9] = Effect on Itgax gene expression in 5XFAD mouse thalamus at 1200 ppm administered as rodent chow starting from 1.5 months and measured after 7 months by RNA-Seq analysis (reference value: 1.842 to 2.823 RPKM); assay type: functional; details: route po, time 5.5 months, 4015 h
[10] = target: Vascular endothelial growth factor receptor 2 (Homo sapiens, UniProt P35968); assay: Inhibition of KDR (unknown origin)
Mus musculus [11] = assay: Antialzheimer activity in 5XFAD mouse assessed as amyloidbeta38 level in detergent soluble cortex fraction measured per microgram protein at 1200 ppm administered as rodent chow starting from 1.5 months and measured after 7 months by ELISA (reference value: 0 to 0.014 pg); assay type: functional; details: route po, time 5.5 months, 4015 h; in short: as §1
Rhodopsin kinase GRK7 = Rhodopsin kinase GRK7 (Homo sapiens, UniProt Q8WTQ7); assay: Inhibition of GRK7 (unknown origin)
Mus musculus [12] = assay: Antialzheimer activity in 5XFAD mouse assessed as amyloidbeta42 level in detergent insoluble thalamus fraction measured per microgram protein at 1200 ppm administered as rodent chow starting from 1.5 months and measured after 4 months by ELISA (reference value: 181082 to 7435203 pg); assay type: functional; details: route po, time 2.5 months, 1825 h; in short: as §1
[13] = target: Serine/threonine-protein kinase 25 (Homo sapiens, UniProt O00506); assay: Inhibition of STK25 (unknown origin)
[14] = target: Mitogen-activated protein kinase 1 (Homo sapiens, UniProt P28482); assay: Inhibition of MAPK1 (unknown origin)
Mus musculus [15] = assay: Antialzheimer activity in 5XFAD mouse assessed as microglial elimination in brain at 1200 ppm administered as rodent chow by Thio-S staining based confocal microscopic analysis; details: route po
[16] = Cmax in mouse at 45 mg/kg, po administered as single dose via gavage; assay type: ADME, organism-based; details: in vivo
Mus musculus [17] = assay: Prevention of C1qc gene upregulation in 5XFAD mouse hippocampus at 1200 ppm administered as rodent chow starting from 1.5 months and measured after 7 months by Nanostring analysis; assay type: functional, tissue-based; details: route po, time 5.5 months
Mus musculus [18] = assay: Antialzheimer activity in 5XFAD mouse assessed as alteration in plaque morphology in cortex at 1200 ppm administered as rodent chow starting from 1.5 months and measured after 7 months by Thio-S labeling based confocal microscopic analysis; assay type: functional, organism-based; details: route po, time 5.5 months

Mitogen-activated protein kinase 1, sequence (P28482 whole entry): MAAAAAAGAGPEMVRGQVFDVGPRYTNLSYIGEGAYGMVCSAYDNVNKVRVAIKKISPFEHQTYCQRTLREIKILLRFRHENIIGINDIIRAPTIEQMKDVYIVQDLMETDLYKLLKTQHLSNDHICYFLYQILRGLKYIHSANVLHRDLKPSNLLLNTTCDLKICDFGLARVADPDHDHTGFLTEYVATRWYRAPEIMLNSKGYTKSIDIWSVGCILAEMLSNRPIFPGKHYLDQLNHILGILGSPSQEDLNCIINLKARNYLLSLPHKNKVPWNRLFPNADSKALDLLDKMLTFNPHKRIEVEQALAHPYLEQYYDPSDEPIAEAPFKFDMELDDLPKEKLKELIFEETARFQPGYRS
Serine/threonine-protein kinase PAK 5, sequence (Q9P286 whole entry): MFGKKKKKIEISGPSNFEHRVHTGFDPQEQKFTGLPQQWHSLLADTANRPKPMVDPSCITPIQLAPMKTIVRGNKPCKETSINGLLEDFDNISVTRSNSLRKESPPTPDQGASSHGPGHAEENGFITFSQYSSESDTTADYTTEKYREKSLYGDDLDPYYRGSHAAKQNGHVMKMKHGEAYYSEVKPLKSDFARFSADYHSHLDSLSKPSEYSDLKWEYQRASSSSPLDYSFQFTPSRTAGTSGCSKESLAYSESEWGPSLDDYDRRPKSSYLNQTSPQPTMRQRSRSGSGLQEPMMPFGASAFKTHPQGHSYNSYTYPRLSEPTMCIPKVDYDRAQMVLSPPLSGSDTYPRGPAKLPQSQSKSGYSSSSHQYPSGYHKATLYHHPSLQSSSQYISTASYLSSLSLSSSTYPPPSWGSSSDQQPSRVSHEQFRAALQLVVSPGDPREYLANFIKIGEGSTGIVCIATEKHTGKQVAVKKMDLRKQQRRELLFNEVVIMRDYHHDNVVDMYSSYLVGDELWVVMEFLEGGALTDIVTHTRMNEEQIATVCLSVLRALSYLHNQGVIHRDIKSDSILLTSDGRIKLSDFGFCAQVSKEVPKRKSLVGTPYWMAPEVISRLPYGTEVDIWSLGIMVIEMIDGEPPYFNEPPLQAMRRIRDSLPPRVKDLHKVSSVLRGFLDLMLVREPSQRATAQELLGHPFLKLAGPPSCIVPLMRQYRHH
Misshapen-like kinase 1, sequence (Q8N4C8 whole entry): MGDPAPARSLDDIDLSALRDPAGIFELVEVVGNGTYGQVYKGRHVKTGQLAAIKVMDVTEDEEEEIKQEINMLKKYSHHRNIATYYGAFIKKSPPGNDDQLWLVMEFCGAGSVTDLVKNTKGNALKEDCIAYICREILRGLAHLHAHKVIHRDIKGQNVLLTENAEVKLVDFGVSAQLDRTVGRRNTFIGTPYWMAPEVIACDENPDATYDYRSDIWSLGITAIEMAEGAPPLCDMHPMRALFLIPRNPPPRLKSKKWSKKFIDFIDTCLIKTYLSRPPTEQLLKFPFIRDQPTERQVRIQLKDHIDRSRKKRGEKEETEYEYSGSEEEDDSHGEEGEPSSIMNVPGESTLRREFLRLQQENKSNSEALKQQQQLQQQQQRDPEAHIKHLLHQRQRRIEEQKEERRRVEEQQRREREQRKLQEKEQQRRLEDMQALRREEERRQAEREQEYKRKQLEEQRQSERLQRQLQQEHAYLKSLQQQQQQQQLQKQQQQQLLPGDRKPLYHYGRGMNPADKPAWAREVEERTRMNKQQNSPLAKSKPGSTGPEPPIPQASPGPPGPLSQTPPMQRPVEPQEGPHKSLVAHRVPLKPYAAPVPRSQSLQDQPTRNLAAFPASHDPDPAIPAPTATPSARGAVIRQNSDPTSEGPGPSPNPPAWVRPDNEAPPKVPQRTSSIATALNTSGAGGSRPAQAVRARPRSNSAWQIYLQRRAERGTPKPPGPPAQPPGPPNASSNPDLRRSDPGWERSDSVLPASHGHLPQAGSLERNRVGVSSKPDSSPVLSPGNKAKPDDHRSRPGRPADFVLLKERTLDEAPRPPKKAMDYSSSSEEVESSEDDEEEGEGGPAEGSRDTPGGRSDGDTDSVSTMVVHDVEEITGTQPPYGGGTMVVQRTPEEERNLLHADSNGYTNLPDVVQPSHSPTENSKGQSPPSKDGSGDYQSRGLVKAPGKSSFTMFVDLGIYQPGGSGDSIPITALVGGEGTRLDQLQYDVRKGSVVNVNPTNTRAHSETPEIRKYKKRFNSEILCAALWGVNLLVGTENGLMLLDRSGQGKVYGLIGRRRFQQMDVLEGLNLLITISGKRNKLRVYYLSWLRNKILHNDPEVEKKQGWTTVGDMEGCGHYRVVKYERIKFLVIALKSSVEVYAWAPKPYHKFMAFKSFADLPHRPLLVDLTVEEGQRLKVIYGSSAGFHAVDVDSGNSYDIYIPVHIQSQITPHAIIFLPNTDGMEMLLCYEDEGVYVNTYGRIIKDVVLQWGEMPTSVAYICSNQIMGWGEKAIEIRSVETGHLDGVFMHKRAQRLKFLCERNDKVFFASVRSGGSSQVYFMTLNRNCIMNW
Vascular endothelial growth factor receptor 2, sequence (P35968 whole entry): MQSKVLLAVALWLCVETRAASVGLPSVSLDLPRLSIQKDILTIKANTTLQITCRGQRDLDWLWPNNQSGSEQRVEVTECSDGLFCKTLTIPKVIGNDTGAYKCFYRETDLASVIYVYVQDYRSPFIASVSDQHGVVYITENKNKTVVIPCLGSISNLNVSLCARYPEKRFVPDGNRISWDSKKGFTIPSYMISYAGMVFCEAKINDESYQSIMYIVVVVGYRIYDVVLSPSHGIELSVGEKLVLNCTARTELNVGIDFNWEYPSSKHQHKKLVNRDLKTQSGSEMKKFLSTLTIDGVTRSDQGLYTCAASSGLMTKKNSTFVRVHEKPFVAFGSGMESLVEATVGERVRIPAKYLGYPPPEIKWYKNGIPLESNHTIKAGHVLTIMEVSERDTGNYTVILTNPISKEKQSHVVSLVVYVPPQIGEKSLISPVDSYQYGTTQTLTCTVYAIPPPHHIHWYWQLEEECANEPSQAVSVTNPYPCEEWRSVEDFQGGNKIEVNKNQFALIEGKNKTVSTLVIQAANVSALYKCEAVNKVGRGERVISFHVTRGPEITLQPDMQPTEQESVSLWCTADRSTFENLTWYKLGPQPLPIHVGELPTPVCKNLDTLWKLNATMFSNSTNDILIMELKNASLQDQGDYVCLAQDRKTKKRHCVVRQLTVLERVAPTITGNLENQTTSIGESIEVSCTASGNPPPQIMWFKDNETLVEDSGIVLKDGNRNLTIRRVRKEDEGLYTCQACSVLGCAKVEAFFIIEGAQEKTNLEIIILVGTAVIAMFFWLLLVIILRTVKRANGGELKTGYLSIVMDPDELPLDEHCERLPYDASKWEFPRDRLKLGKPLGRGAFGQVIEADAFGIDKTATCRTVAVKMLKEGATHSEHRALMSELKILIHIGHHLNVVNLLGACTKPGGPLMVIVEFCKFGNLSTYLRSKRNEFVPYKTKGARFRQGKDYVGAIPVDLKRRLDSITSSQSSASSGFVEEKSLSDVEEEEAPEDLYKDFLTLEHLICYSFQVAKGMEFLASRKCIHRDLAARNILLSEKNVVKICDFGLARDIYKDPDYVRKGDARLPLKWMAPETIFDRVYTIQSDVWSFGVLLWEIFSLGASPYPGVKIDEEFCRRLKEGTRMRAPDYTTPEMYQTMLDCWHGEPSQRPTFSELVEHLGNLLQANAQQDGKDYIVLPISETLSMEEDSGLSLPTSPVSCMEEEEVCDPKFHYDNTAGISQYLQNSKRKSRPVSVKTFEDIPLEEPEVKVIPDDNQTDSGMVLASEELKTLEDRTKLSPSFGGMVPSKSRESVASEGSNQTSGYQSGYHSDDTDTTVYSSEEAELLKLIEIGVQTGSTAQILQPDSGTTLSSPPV
Rhodopsin kinase GRK7, sequence (Q8WTQ7 whole entry): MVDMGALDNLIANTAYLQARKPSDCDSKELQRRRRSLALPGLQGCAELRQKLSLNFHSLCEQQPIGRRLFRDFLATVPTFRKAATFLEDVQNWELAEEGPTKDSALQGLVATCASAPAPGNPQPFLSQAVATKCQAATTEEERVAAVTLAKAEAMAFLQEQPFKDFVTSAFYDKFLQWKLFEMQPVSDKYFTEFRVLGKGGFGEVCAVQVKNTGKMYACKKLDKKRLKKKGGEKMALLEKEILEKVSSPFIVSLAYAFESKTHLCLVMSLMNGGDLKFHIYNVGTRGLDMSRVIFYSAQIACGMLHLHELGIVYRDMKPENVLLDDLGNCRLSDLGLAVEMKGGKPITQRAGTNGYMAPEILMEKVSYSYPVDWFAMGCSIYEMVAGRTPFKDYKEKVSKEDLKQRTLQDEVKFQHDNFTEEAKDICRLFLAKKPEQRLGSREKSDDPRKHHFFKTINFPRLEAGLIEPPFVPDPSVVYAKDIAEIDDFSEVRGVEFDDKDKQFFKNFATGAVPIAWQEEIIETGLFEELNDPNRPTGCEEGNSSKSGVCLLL
Serine/threonine-protein kinase 25, sequence (O00506 whole entry): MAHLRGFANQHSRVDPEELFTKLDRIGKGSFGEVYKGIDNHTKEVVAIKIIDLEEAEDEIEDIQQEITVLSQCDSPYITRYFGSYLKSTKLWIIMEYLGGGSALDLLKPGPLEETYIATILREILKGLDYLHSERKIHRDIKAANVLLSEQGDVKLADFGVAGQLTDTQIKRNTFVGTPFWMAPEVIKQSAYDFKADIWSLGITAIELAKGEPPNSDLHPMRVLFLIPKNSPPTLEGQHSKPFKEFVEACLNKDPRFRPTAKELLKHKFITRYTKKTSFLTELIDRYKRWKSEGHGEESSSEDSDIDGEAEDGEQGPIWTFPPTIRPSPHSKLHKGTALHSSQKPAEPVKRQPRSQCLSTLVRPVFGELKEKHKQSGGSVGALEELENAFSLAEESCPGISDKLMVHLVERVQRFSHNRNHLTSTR

Activity [1] | SMILES | IC50 [2] [nM] | IC50 (Misshapen-like kinase 1) [nM] | concentration [3] [µM] | Activity [4] [%] | Activity (Mus musculus [5]) [pg] | Activity [6] [RPKM] | bioavailability [7] [%] | Activity (Mus musculus [8]) | Activity [9] [RPKM] | IC50 [10] [nM] | Activity (Mus musculus [11]) [pg] | IC50 (Rhodopsin kinase GRK7) [nM] | Activity (Mus musculus [12]) [pg] | IC50 [13] [nM] | IC50 [14] [nM] | Activity (Mus musculus [15]) | Cmax [16] [ng/mL] | Activity (Mus musculus [17]) | Activity (Mus musculus [18])
205 | FC(F)(F)c1ccc(CNc2ccc(Cc3c[nH]c4ncc(Cl)cc34)cn2)cn1 [PEXIDARTINIB] | – | – | – | – | – | – | – | – | – | – | – | – | – | – | – | – | – | – | –
– | COc1ncc(F)cc1CNc1ccc(Cc2c[nH]c3ncc(C)cc23)c(F)n1 [PLX-5622] | > 1000 | > 1000 | 3.47 | 95.841 | 0.006 | 0.195 | 89 | 76 | 0.043 | 1100 | 0 | > 1000 | 117968.4 | > 1000 | > 1000 | Active | 26300 | Active | Active
